Experimental data published in the M2OR odorant receptor database.
Residue numbers refer to the chain shown, from its start.

Key:
Details in all cases: stereoisomer not certain
[1] = target: T1, OR5AC2 (Homo sapiens) (UniProt Q9NZP5)
T1 sequence (whole entry): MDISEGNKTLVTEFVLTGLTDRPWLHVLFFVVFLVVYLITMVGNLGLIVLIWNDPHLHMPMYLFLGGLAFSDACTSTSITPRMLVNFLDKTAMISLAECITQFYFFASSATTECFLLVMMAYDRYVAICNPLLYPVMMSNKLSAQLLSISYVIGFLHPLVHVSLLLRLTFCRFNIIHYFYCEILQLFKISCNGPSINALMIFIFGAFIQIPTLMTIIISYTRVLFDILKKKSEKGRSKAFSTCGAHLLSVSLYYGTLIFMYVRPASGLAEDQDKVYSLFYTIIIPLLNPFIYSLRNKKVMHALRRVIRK
Outline: (§1)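 Transient luciferase assays in mammalian cell lines were common, though methods varied by source. The values come from published papers and their supplementary material, with extra details from the original authors when needed. Responsive refers to a measured signal the original authors judged statistically different from baseline, and non-responsive (inactive) to the remainder.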

[2] = target: T2, OR52N4 (Homo sapiens) (UniProt Q8NGI2)
T2 sequence (whole entry): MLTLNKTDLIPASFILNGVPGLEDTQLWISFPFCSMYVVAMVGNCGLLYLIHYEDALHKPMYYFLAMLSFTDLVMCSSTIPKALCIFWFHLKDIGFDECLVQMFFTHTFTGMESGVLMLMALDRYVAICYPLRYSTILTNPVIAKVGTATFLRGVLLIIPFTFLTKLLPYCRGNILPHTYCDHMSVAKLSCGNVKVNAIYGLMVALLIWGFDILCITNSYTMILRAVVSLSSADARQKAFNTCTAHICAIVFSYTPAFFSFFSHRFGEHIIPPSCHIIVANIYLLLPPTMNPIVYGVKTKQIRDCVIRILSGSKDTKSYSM
Outline: as §1

[3] = target: T3, OR52N5 (Homo sapiens) (UniProt Q8NH56)
T3 sequence (whole entry): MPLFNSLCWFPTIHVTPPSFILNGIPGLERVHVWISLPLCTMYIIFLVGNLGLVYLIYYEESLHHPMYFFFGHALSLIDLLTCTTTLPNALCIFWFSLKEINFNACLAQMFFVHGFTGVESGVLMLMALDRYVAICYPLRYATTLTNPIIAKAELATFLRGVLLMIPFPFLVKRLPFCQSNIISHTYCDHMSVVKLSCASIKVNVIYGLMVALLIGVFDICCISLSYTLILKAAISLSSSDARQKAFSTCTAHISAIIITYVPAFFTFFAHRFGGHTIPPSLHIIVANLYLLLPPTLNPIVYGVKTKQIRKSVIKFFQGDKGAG
Outline: as §1

[4] = target: T4, OR52R1 (Homo sapiens) (UniProt Q8NGF1)
T4 sequence (whole entry): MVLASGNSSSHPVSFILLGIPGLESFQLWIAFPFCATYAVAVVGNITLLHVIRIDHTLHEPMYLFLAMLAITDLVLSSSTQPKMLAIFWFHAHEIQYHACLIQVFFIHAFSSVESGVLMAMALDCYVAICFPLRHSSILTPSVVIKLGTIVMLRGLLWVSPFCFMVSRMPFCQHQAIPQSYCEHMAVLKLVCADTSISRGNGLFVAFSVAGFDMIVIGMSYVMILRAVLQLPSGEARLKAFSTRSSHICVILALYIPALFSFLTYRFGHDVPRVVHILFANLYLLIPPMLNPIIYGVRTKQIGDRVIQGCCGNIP
Outline: as §1

[5] = target: T5, OR52W1 (Homo sapiens) (UniProt Q6IF63)
T5 sequence (whole entry): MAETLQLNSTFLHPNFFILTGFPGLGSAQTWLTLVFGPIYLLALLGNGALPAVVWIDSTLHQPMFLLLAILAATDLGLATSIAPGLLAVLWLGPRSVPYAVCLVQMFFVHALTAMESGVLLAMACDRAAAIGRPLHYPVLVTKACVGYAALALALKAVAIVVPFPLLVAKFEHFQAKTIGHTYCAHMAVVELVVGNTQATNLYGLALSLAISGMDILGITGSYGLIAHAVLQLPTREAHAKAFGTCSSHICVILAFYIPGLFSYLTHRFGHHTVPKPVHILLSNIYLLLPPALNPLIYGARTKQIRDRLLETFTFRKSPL
Outline: as §1

[6] = target: T6, OR56A1 (Homo sapiens) (UniProt Q8NGH5)
T6 sequence (whole entry): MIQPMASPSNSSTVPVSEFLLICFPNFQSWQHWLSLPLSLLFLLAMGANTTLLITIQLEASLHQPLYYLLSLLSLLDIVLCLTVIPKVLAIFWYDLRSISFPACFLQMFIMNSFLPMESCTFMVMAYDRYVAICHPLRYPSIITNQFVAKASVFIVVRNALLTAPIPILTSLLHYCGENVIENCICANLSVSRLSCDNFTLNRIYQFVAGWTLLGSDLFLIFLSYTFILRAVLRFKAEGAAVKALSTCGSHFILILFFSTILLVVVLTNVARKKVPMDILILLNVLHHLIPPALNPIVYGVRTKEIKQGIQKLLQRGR
Outline: as §1

[7] = target: T7, OR56A3 (Homo sapiens) (UniProt Q8NH54)
T7 sequence (whole entry): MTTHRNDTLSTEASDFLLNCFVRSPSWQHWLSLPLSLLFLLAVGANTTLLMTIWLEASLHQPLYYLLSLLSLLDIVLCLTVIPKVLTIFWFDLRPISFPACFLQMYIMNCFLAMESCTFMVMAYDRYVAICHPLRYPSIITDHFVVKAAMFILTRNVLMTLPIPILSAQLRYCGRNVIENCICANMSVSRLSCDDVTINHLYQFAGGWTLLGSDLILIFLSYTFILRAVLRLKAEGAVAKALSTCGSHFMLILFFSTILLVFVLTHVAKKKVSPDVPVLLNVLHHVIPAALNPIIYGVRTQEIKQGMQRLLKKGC
Outline: as §1

[8] = target: T8, OR56A4 (Homo sapiens) (UniProt Q8NGH8)
T8 sequence (whole entry): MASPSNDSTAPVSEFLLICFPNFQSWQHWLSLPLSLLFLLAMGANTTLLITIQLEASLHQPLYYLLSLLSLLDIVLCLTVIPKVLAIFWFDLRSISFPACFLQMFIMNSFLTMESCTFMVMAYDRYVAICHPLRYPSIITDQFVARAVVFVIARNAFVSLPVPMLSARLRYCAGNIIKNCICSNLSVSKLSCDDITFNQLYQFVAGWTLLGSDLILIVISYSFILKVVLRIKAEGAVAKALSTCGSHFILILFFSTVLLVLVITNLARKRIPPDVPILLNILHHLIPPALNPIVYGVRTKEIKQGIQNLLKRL
Outline: as §1

[9] = target: T9, OR56A5 (Homo sapiens) (UniProt P0C7T3)
T9 sequence (whole entry): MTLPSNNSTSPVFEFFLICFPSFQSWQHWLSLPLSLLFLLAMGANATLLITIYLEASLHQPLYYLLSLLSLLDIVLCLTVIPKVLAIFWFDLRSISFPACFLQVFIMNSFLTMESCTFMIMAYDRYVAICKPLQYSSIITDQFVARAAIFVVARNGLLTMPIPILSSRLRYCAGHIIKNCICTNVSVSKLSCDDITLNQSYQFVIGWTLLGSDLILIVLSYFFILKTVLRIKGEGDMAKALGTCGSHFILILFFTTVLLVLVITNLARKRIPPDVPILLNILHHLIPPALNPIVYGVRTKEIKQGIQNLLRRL
Outline: as §1

[10] = target: T10, OR56B1 (Homo sapiens) (UniProt Q8NGI3)
T10 sequence (whole entry): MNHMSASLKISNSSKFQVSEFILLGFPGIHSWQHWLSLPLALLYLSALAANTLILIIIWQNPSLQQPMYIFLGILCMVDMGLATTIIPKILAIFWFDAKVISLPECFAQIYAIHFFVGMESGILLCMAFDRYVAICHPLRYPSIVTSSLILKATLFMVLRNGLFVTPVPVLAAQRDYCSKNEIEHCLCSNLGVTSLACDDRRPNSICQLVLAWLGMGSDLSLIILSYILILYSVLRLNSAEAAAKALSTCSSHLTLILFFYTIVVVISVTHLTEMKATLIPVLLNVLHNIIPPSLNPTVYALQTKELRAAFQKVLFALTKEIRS
Outline: as §1

[11] = target: T11, OR56B4 (Homo sapiens) (UniProt Q8NH76)
T11 sequence (whole entry): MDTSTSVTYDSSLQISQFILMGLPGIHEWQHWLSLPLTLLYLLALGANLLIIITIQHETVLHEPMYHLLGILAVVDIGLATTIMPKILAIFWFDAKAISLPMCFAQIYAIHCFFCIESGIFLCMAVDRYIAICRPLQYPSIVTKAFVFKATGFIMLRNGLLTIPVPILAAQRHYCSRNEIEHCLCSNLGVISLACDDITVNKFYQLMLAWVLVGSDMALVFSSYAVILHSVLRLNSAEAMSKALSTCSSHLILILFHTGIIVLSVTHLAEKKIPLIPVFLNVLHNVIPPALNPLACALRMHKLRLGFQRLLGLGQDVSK
Outline: as §1

[12] = target: T12, OR5A1 (Homo sapiens) (UniProt Q8NGJ0)
T12 sequence (whole entry): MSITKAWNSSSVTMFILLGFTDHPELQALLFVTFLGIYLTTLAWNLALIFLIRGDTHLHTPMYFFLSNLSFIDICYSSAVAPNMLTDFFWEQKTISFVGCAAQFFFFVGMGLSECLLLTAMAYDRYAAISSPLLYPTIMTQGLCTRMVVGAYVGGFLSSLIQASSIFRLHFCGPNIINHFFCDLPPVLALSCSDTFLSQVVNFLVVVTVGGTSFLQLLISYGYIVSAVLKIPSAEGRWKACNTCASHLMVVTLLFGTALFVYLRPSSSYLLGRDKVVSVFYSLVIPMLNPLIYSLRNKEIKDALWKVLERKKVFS
Outline: as §1

[13] = test system: T13, OR5A1 D183N
T13 sequence (whole entry): T12 sequence (whole entry) with D183N
Outline: as §1

[14] = target: T14, OR5A2 (Homo sapiens) (UniProt Q8NGI9)
T14 sequence (whole entry): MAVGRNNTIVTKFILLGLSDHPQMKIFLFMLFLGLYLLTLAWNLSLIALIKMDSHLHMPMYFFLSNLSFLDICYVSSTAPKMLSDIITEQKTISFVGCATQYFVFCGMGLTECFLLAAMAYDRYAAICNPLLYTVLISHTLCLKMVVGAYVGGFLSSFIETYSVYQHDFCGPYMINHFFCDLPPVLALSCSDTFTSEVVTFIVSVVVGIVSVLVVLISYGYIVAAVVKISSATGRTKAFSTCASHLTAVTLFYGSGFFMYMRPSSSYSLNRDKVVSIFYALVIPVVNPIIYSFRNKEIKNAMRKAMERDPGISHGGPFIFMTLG
Outline: as §1

[15] = target: T15, OR5AK2 (Homo sapiens) (UniProt Q8NH90)
T15 sequence (whole entry): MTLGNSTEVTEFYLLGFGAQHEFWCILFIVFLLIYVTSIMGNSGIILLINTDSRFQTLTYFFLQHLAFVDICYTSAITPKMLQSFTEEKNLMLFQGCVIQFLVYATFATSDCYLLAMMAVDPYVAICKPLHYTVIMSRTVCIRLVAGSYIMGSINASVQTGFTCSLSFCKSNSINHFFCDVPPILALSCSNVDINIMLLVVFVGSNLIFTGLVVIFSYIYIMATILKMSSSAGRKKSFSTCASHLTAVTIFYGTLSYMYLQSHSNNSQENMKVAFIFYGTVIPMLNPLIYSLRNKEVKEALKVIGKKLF
Outline: as §1

[16] = target: T16, OR5AN1 (Homo sapiens) (UniProt Q8NGI8)
T16 sequence (whole entry): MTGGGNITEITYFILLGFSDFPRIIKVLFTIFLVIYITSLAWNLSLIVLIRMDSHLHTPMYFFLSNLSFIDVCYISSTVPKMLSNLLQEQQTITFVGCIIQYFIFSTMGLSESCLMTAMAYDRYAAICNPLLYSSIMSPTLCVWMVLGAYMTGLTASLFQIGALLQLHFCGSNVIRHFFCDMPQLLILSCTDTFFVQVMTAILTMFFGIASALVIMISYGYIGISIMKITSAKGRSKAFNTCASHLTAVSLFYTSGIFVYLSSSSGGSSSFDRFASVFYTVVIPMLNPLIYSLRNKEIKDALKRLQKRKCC
Outline: as §1

[17] = target: T17, OR5AP2 (Homo sapiens) (UniProt Q8NGF4)
T17 sequence (whole entry): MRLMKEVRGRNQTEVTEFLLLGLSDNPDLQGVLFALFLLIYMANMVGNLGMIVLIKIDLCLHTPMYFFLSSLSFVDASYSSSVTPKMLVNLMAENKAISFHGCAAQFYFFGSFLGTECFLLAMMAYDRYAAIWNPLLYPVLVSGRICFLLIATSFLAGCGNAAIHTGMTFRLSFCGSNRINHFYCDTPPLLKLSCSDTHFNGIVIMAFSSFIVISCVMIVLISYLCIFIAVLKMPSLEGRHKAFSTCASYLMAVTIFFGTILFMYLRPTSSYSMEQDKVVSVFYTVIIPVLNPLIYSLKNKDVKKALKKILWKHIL
Outline: as §1

[18] = target: OR52Z1P (Homo sapiens) (UniProt P0C646)
Sequence of OR52Z1P (Homo sapiens) (P0C646 whole entry): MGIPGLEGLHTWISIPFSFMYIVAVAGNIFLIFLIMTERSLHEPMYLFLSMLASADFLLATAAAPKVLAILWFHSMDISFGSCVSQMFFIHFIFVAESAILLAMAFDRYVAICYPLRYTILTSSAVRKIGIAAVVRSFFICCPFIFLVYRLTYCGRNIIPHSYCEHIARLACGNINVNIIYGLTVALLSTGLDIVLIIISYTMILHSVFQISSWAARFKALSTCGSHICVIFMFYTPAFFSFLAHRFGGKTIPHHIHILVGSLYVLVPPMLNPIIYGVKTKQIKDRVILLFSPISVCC
Outline: as §1

[19] = target: OR5AC1 (Homo sapiens) (UniProt P0C628)
Sequence of OR5AC1 (Homo sapiens) (P0C628 whole entry): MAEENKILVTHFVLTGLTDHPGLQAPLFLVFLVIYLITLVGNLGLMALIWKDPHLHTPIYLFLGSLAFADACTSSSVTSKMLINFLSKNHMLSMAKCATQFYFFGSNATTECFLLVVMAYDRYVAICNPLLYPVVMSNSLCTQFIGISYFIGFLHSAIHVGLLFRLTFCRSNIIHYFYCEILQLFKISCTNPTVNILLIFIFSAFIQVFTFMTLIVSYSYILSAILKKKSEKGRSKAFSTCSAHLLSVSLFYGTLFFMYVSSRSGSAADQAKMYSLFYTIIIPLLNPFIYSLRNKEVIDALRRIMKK
Outline: as §1

[20] = target: OR5AL1 (Homo sapiens) (UniProt P0C617)
Sequence of OR5AL1 (Homo sapiens) (P0C617 whole entry): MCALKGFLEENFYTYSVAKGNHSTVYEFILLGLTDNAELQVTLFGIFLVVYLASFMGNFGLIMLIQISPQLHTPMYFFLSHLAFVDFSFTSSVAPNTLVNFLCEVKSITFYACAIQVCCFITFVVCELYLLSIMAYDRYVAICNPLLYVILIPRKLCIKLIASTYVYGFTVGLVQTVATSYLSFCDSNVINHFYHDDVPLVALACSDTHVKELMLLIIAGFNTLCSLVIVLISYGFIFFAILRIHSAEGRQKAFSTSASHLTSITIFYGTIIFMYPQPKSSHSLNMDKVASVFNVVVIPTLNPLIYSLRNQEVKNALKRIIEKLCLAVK
Outline: as §1

Measured: odorant receptor agonist call

CC(C)(C)C1CCCCC1OCCCCO (stereo not drawn)
inactive: [1]

CCCCC1CCC(=O)O1 (stereo not drawn)
inactive: [1]

CCCCCCC=CCCC=O
not listed: [18] | [19] | [20]
inactive: all other assays above

CC1=C(O)C(=O)OC1C (stereo not drawn)
not listed: [8] | [18] | [19] | [20]
inactive: all other assays above

CCCCCC(S)C(C)CO (stereo not drawn)
not listed: [13] | [18] | [19] | [20]
inactive: all other assays above

CC1=C(O)C(=O)C(C)O1 (stereo not drawn)
not listed: [8] | [18] | [19] | [20]
inactive: all other assays above

CCCCCC1COCCC1OC(C)=O (stereo not drawn)
inactive: [1]

CC(CO)CS (stereo not drawn)
not listed: [13] | [18] | [19] | [20]
inactive: all other assays above

CC(=O)c1c(C)c([N+](=O)[O-])c(C(C)(C)C)c([N+](=O)[O-])c1C
active: [16]
not listed: [13]
inactive: all other assays above

C=CC(C)(O)CCC=C(C)CCC=C(C)C (stereo not drawn)
inactive: [1]

CCCCCC(=O)C(C)C(C)=O (stereo not drawn)
not listed: [13] | [18] | [19] | [20]
inactive: all other assays above

CC(C)=CCCC(C)=CCO
inactive: [1]

CC(=O)OCc1ccccc1
inactive: [1]

COC1CC2CC1C1CC(C=O)CC21 (stereo not drawn)
inactive: [1]

CCCCCC1CCCC(=O)O1 (stereo not drawn)
active: [3] | [4] | [11]
inactive: [2] | [5] | [6] | [7] | [8] | [10]

CCC=C(C)C(O)CCCCC (stereo not drawn)
inactive: [1]
